Reference: ChEMBL document CHEMBL1909541, “Hantzsch reaction: synthesis and characterization of some new 1,4-dihydropyridine derivatives as potent antimicrobial and antioxidant agents” (Eur J Med Chem, 2011)

Columns and labels:
Escherichia coli [1] = experiment: Antibacterial activity against Escherichia coli ATCC 25922 at 0.25 mg/mL after 24 hrs by agar-well diffusion method; assay type: functional; conditions: ATCC 25922, 24 h, read-out: IZ
Outline: (§1)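 Well diffusion on Mueller-Hinton agar seeded with 24 h old cultures. Test compounds dissolved in DMSO at 1, 0.5 and 0.25 mg/mL. 6 mm wells were punched with a sterile cork borer, test solutions added, and plates incubated 24 h at 37 °C.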

Staphylococcus aureus [2] = experiment: Antibacterial activity against Staphylococcus aureus ATCC 25923 at 0.5 mg/mL after 24 hrs by agar-well diffusion method; assay type: functional; conditions: ATCC 25923, 24 h, read-out: IZ; outline: as §1
[3] = tested on: Radical scavenging activity; experiment: Antioxidant activity assessed as DPPH free radical scavenging activity at 100 uM after 30 mins; assay type: functional
Outline: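 Sample brought to 1 mL with MeOH and mixed with 3 mL fresh 0.1 mM DPPH. Kept 30 min in the dark, then absorbance read at 517 nm. A DPPH control without sample was included. Scavenging (%) = [(Abs control − Abs sample)/Abs control] × 100.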

Aspergillus flavus [4] = experiment: Antifungal activity against Aspergillus flavus MTCC 3306 at 0.25 mg/mL after 72 hrs by agar-well diffusion method; assay type: functional; conditions: MTCC 3306, 72 h, read-out: DIZ
Outline: (§2)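 Fungal spore suspensions made in normal saline were spread onto agar adjusted to pH 5.7, then dried 1 h at 37 °C. Wells were cut and loaded with test compounds in DMSO at different concentrations, with a DMSO control. Plates run in triplicate at 25 °C for 72 h. Read-out was inhibition zone diameter.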

Aspergillus flavus [5] = experiment: Antifungal activity against Aspergillus flavus MTCC 3306 at 1 mg/mL after 72 hrs by agar-well diffusion method; assay type: functional; conditions: MTCC 3306, 72 h, read-out: DIZ; outline: as §2
Staphylococcus aureus [6] = experiment: Antibacterial activity against Staphylococcus aureus ATCC 25923 at 0.25 mg/mL after 24 hrs by agar-well diffusion method; assay type: functional; conditions: ATCC 25923, 24 h, read-out: IZ; outline: as §1
Pseudomonas aeruginosa [7] = experiment: Antibacterial activity against Pseudomonas aeruginosa ATCC 27853 at 0.5 mg/mL after 24 hrs by agar-well diffusion method; assay type: functional; conditions: ATCC 27853, 24 h, read-out: IZ; outline: as §1
Escherichia coli [8] = experiment: Antibacterial activity against Escherichia coli ATCC 25922 at 1 mg/mL after 24 hrs by agar-well diffusion method; assay type: functional; conditions: ATCC 25922, 24 h, read-out: IZ; outline: as §1
[9] = Antifungal activity against Chrysosporium keratinophilum MTCC 2827 at 0.25 mg/mL after 72 hrs by agar-well diffusion method; assay type: functional; outline: as §2
Staphylococcus aureus [10] = experiment: Antibacterial activity against Staphylococcus aureus ATCC 25923 at 1 mg/mL after 24 hrs by agar-well diffusion method; assay type: functional; conditions: ATCC 25923, 24 h, read-out: IZ; outline: as §1
Candida albicans [11] = experiment: Antifungal activity against Candida albicans MTCC 3017 at 0.25 mg/mL after 72 hrs by agar-well diffusion method; assay type: functional; conditions: MTCC 3017, 72 h, read-out: DIZ; outline: as §2
Candida albicans [12] = experiment: Antifungal activity against Candida albicans MTCC 3017 at 0.5 mg/mL after 72 hrs by agar-well diffusion method; assay type: functional; conditions: MTCC 3017, 72 h, read-out: DIZ; outline: as §2
Escherichia coli [13] = experiment: Antibacterial activity against Escherichia coli ATCC 25922 at 0.5 mg/mL after 24 hrs by agar-well diffusion method; assay type: functional; conditions: ATCC 25922, 24 h, read-out: IZ; outline: as §1
Pseudomonas aeruginosa [14] = experiment: Antibacterial activity against Pseudomonas aeruginosa ATCC 27853 at 0.25 mg/mL after 24 hrs by agar-well diffusion method; assay type: functional; conditions: ATCC 27853, 24 h, read-out: IZ; outline: as §1
Mus musculus [15] = experiment: Acute toxicity in Swiss albino mouse assessed as mortality up to 3000 mg/kg, po in single dose measured up to 24 hrs; assay type: organism-based; set-up: dose 3000 mg/kg, route oral; conditions: in vivo
Outline: (§3)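 Single oral dose per OECD acute oral toxicity guidelines, 250 to 3000 mg/kg, given as a fine suspension in double distilled water with Tween 80. Toxic symptoms and behavioral changes observed continuously for 4 h, then at 8, 12 and 24 h; deaths recorded.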

Aspergillus flavus [16] = experiment: Antifungal activity against Aspergillus flavus MTCC 3306 at 0.5 mg/mL after 72 hrs by agar-well diffusion method; assay type: functional; conditions: MTCC 3306, 72 h, read-out: DIZ; outline: as §2
[17] = Antifungal activity against Chrysosporium keratinophilum MTCC 2827 at 0.5 mg/mL after 72 hrs by agar-well diffusion method; assay type: functional; outline: as §2
[18] = Antifungal activity against Chrysosporium keratinophilum MTCC 2827 at 1 mg/mL after 72 hrs by agar-well diffusion method; assay type: functional; outline: as §2
Pseudomonas aeruginosa [19] = experiment: Antibacterial activity against Pseudomonas aeruginosa ATCC 27853 at 1 mg/mL after 24 hrs by agar-well diffusion method; assay type: functional; conditions: ATCC 27853, 24 h, read-out: IZ; outline: as §1
Candida albicans [20] = experiment: Antifungal activity against Candida albicans MTCC 3017 at 1 mg/mL after 72 hrs by agar-well diffusion method; assay type: functional; conditions: MTCC 3017, 72 h, read-out: DIZ; outline: as §2
Mus musculus [21] = experiment: Acute toxicity in Swiss albino mouse assessed as behavioral changes up to 3000 mg/kg, po in single dose measured up to 24 hrs; assay type: organism-based; set-up: dose 3000 mg/kg, route oral; conditions: in vivo; outline: as §3
Mus musculus [22] = experiment: Acute toxicity in Swiss albino mouse assessed as behavioral changes at >2000 mg/kg, po in single dose measured up to 24 hrs; assay type: organism-based; conditions: in vivo; outline: as §3
Mus musculus [23] = experiment: Acute toxicity in Swiss albino mouse assessed as mortality at >2000 mg/kg, po in single dose measured up to 24 hrs; assay type: organism-based; conditions: in vivo; outline: as §3

SMILES	zone of inhibition at 250 µg/mL (Escherichia coli [1])	zone of inhibition at 500 µg/mL (Staphylococcus aureus [2])	Activity [3]	zone of inhibition at 250 µg/mL (Aspergillus flavus [4])	zone of inhibition at 1000 µg/mL (Aspergillus flavus [5])	zone of inhibition at 250 µg/mL (Staphylococcus aureus [6])	zone of inhibition at 500 µg/mL (Pseudomonas aeruginosa [7])	zone of inhibition at 1000 µg/mL (Escherichia coli [8])	inhibition zone (IZ) [9]	zone of inhibition at 1000 µg/mL (Staphylococcus aureus [10])	zone of inhibition at 250 µg/mL (Candida albicans [11])	zone of inhibition at 500 µg/mL (Candida albicans [12])	zone of inhibition at 500 µg/mL (Escherichia coli [13])	zone of inhibition at 250 µg/mL (Pseudomonas aeruginosa [14])	Activity (Mus musculus [15])	zone of inhibition at 500 µg/mL (Aspergillus flavus [16])	inhibition zone (IZ) [17]	inhibition zone (IZ) [18]	zone of inhibition at 1000 µg/mL (Pseudomonas aeruginosa [19])	zone of inhibition at 1000 µg/mL (Candida albicans [20])	further results
CCOC(=O)C1=C(C)NC(C)=C(C(=O)OCC)C1c1c[nH]nc1-c1ccc(-c2ccccc2)cc1	7 mm	12 mm	65.3%	1 mm	5 mm	10 mm	13 mm	13 mm	0 mm	16 mm	2 mm	4 mm	10 mm	11 mm	Non-toxic	2 mm	0 mm	3 mm	17 mm	6 mm	Activity (Mus musculus [21]): Non-toxic
CCOC(=O)C1=C(C)NC(C)=C(C(=O)OCC)C1c1c[nH]nc1-c1ccc(Cl)cc1	10 mm	10 mm	62.3%	0 mm	2 mm	8 mm	13 mm	17 mm	0 mm	15 mm	0 mm	2 mm	12 mm	10 mm	–	0 mm	0 mm	3 mm	16 mm	4 mm	Activity (Mus musculus [22]): Toxic; Activity (Mus musculus [23]): Toxic
CCOC(=O)C1=C(C)NC(C)=C(C(=O)OCC)C1c1c[nH]nc1-c1ccc(SC)cc1	9 mm	12 mm	61.1%	0 mm	0 mm	10 mm	11 mm	17 mm	0 mm	16 mm	0 mm	0 mm	12 mm	8 mm	Non-toxic	0 mm	0 mm	0 mm	14 mm	0 mm	Activity (Mus musculus [21]): Non-toxic
CCOC(=O)C1=C(C)NC(C)=C(C(=O)OCC)C1c1c[nH]nc1-c1ccc(OC)cc1	5 mm	8 mm	30.3%	0 mm	2 mm	6 mm	7 mm	12 mm	0 mm	13 mm	2 mm	1 mm	8 mm	5 mm	–	1 mm	2 mm	3 mm	10 mm	3 mm	–
